Data on 47 molecules can be found in ChEMBL document CHEMBL1782010, “Synthesis and evaluation of quinoxaline derivatives as potential influenza NS1A protein inhibitors” (Bioorg Med Chem Lett, 2011).

For assay [1], the system named is Influenza A virus (A/udorn/1972(H3N2)). Description: Inhibition of Influenza A/Udorn/72/H3N2 full length GST-tagged NS1A/FAM-double strand RNA-interaction at 50 uM after 1 hr by fluorescence polarization assay. Summed up:
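Fluorescence polarization: carboxyfluorescein-labelled dsRNA (FAM-dsRNA) probe binds NS1A protein, which raises polarization. Disruption of binding read at 50 μM compound and reported as % binding. Run in duplicate; values averaged.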

Assay [2] has as its system Nucleic Acid. Description: Binding affinity to double strand RNA assessed as denaturation of double strand RNA to single strand RNA at 50 uM after 1 hr by fluorescence polarization assay. Format: nucleic-acid assay. Summed up: (§1)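 Counter-screen of FAM-dsRNA alone, with no NS1A target, by an analogous fluorescence polarization assay at 50 μM compound. Reported as % intercalation: a positive sign means intercalation into the dsRNA, a negative sign means denaturation of the dsRNA to single strands. Duplicates averaged.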

Assay [3] has as its system Nucleic Acid. Description: Binding affinity to double strand RNA assessed as compound intercalation to double strand RNA at 50 uM after 1 hr by fluorescence polarization assay. It is filed as nucleic-acid assay. Summed up:
as §1
(In general: Polarisation of emitted light reports the rotation of a fluorescent probe.)

Assay [4] is described as follows: Inhibition of Influenza A/Udorn/72/H3N2 full length GST-tagged NS1A/FAM-dsRNA-interaction after 1 hr by fluorescence polarization assay. Set-up: species or system Influenza A virus (A/udorn/1972(H3N2)). Summed up:
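Dose-dependent version of the FAM-dsRNA/NS1A fluorescence polarization binding assay. The rise in polarization on probe binding to NS1A gives the read-out, and IC50 is taken from the dose-response. Run in duplicate; values averaged.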

Assay [5] relates to Influenza A virus. Briefly: Antiviral activity against Influenza A/Udorn/72 virus infected in MDCK cells assessed as inhibition of viral growth at 30 uM treated 1 hr after infection measured up to 15 hrs by plaque assay relative to control. It is filed as functional, Influenza A virus (A/udorn/1972(H3N2)). Summed up:
(§2)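 MDCK cells infected with influenza A/Udorn/72, either at MOI 5 (single-cycle growth) or at MOI 0.001 (multiple-cycle growth). After 1 h infection, growth medium containing compound diluted in DMSO was added; control received 0.1% DMSO. Virus yield was followed over time as growth curves.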

In assay [6] the test system is Influenza A virus. Briefly: Antiviral activity against Influenza A/Udorn/72 virus infected in MDCK cells assessed as reduction of plaque forming unit at 60 uM treated 1 hr after infection measured after 36 hrs by plaque assay. The note with it: Influenza A virus (A/udorn/1972(H3N2)). It is filed as functional, organism-based. Summed up: as §2

Molecules are shown by their SMILES. Activity calls are given as the source filed them. No cut-off for these calls is given here.

With `O=[N+]([O-])c1ccc2nc(-c3ccccn3)c(-c3ccccn3)nc2c1`, the inhibition in assay [1] is 7.8%. In addition, the Activity in the assay with Nucleic Acid [2] was -5.6%.
Turning to `Oc1cccc(-c2nc3ccc(O)cc3nc2-c2cccc(O)c2)c1`, the inhibition in assay [1] worked out at 25%. Also, the Activity with Nucleic Acid [3] stood at 18.2%.
For `COc1ccc(CNC(=O)c2ccc3nc(-c4ccco4)c(-c4ccco4)nc3c2)cc1`, in that order: 44% and 7.6%.
For `COc1ccc2nc(-c3ccco3)c(-c3ccco3)nc2c1` the same measures were 54.3% and -3.2%.
Consider `COC(=O)CNC(=O)c1ccc2nc(-c3ccco3)c(-c3ccco3)nc2c1`, for which the inhibition in assay [1] is 26.7%. Further, the Activity in the assay on Nucleic Acid [2] was -27.9%.
As for `COc1ccc2nc(-c3ccccc3OC)c(-c3ccccc3OC)nc2c1`, the inhibition in assay [1] stood at 4.4%. For the same molecule, the Activity in the assay with Nucleic Acid [2] was -5%.
Regarding `Oc1ccc2nc(-c3ccccc3O)c(-c3ccccc3O)nc2c1`, in assay [1], the inhibition is 10.9%. For the same molecule, in the assay with Nucleic Acid [3], the Activity turned out to be 0.9%.
Take `O=C(NCc1ccccn1)c1ccc2nc(-c3ccco3)c(-c3ccco3)nc2c1`: the inhibition in assay [1] worked out at 64.7%. Moreover, the Activity in the assay on Nucleic Acid [2] was -9.6%. Moreover, the IC50 in assay [4] amounted to 43.3 µM.
As to `O=[N+]([O-])c1ccc2nc(-c3cccc(O)c3)c(-c3cccc(O)c3)nc2c1`, in assay [1], the inhibition stood at 42.8%. Also, the Activity in the assay with Nucleic Acid [2] is -15.8%.
In the case of `Oc1ccc(-c2nc3ccc(O)cc3nc2-c2ccc(O)cc2)cc1`, the inhibition in assay [1] turned out to be 38.8%. In the assay with Nucleic Acid [3], the Activity was 29.5%.
Take `Oc1ccc(-c2nc3ccccc3nc2-c2ccc(O)cc2)cc1`: the inhibition in assay [1] is 10.2%. For the same molecule, the Activity in the assay on Nucleic Acid [3] came to 8.5%.
For `COc1cccc(-c2nc3ccccc3nc2-c2cccc(OC)c2)c1`, in assay [1], the inhibition was 1.4%. Also, the Activity in the assay on Nucleic Acid [2] was -6%.
On to `COC(=O)c1ccc2nc(-c3ccco3)c(-c3ccco3)nc2c1`, for which, in assay [1], the inhibition came out at 76%. In the assay on Nucleic Acid [2], the Activity is -12.3%. The IC50 in assay [4] is 74.8 µM.
Turning to `COc1ccccc1-c1nc2ccc([N+](=O)[O-])cc2nc1-c1ccccc1OC`, the inhibition in assay [1] stood at 6.7%. Moreover, the Activity with Nucleic Acid [2] was -3.7%.
For the molecule `O=C(NCc1ccco1)c1ccc2nc(-c3ccco3)c(-c3ccco3)nc2c1`, the inhibition in assay [1] was 79.5%. Also, the Activity in the assay with Nucleic Acid [3] was determined as 5.9%. Moreover, in the assay with Influenza A virus [5], the “fold change (FC)” value is reported as 10. In addition, the outcome with Influenza A virus [6] was inactive. Further, in assay [4], half-maximal inhibition (IC50) was put at 3.5 µM.
On to `O=[N+]([O-])c1ccc2nc(-c3ccc4c(c3)OCO4)c(-c3ccc4c(c3)OCO4)nc2c1`, for which, in assay [1], the inhibition was 56.6%. Besides, the Activity in the assay with Nucleic Acid [3] turned out to be 24.4%.
Turning to `O=C(NCc1ccccc1F)c1ccc2nc(-c3ccco3)c(-c3ccco3)nc2c1`, the inhibition in assay [1] came out at 11.6%. In addition, the Activity with Nucleic Acid [2] was -11.3%.
For `O=C(O)c1ccc2nc(-c3ccccn3)c(-c3ccccn3)nc2c1`, in assay [1], the inhibition came out at 15.7%. Also, the Activity in the assay with Nucleic Acid [3] is 2.9%.
On to `COc1ccc(-c2nc3ccccc3nc2-c2ccc(OC)cc2)cc1`, for which, in assay [1], the inhibition turned out to be 0.5%. In addition, the Activity with Nucleic Acid [3] was determined as 1.4%.
For `COc1ccc(-c2nc3ccc([N+](=O)[O-])cc3nc2-c2ccc(OC)cc2)cc1`, in the assay with Nucleic Acid [3], the Activity was 113%.
Take `c1ccc(-c2nc3ccccc3nc2-c2ccccn2)nc1`: the inhibition in assay [1] is -3.1%. Besides, the Activity with Nucleic Acid [3] is 2.3%.
For `COC(=O)c1ccc(CNC(=O)c2ccc3nc(-c4ccco4)c(-c4ccco4)nc3c2)cc1`, in that order: 47.9% and 8.8%.
Regarding `c1coc(-c2nc3ccccc3nc2-c2ccco2)c1`, the inhibition in assay [1] came out at 7.3%. Besides, the Activity with Nucleic Acid [2] was -23.7%.
Regarding `O=C(O)c1ccc2nc(-c3ccc4c(c3)OCO4)c(-c3ccc4c(c3)OCO4)nc2c1`, in assay [1], the inhibition is 23.2%. For the same molecule, in the assay on Nucleic Acid [2], the Activity was -4.8%.
For `O=[N+]([O-])c1ccc2nc(-c3ccc(O)cc3)c(-c3ccc(O)cc3)nc2c1`, in that order: 19.5% and -32%.
For `Oc1ccccc1-c1nc2ccccc2nc1-c1ccccc1O`, in assay [1], the inhibition was -0.9%. For the same molecule, the Activity in the assay with Nucleic Acid [3] is -1%.
Regarding `COc1cc(CNC(=O)c2ccc3nc(-c4ccco4)c(-c4ccco4)nc3c2)cc(OC)c1OC`, the inhibition in assay [1] was 53.6%. Also, the Activity in the assay with Nucleic Acid [2] is -4.7%.
Take `O=C(NCc1cccc(F)c1)c1ccc2nc(-c3ccco3)c(-c3ccco3)nc2c1`: the inhibition in assay [1] stood at 13.6%. Also, the Activity in the assay with Nucleic Acid [2] was -11.6%.
On to `COc1ccc(CNC(=O)c2ccc3nc(-c4ccco4)c(-c4ccco4)nc3c2)cc1OC`, for which, in assay [1], the inhibition is 39.5%. The Activity with Nucleic Acid [3] came out at 5.6%.
As for `O=C(O)c1ccc2nc(-c3cccc(O)c3)c(-c3cccc(O)c3)nc2c1`, the inhibition in assay [1] was 28.7%. In the assay on Nucleic Acid [3], the Activity was -3.4%.
For the molecule `COc1ccccc1CNC(=O)c1ccc2nc(-c3ccco3)c(-c3ccco3)nc2c1`, the inhibition in assay [1] is 29.5%. Besides, the Activity in the assay on Nucleic Acid [2] was -17.7%.
For `O=C(NCc1cccs1)c1ccc2nc(-c3ccco3)c(-c3ccco3)nc2c1`, in that order: 8.2% and -10.5%.
`c1ccc2nc(-c3ccc4c(c3)OCO4)c(-c3ccc4c(c3)OCO4)nc2c1`: the inhibition in assay [1] was determined as 1.5%. For the same molecule, the Activity with Nucleic Acid [3] was determined as 7.9%.
In the case of `COc1cccc(-c2nc3ccc(C(=O)O)cc3nc2-c2cccc(OC)c2)c1`, the inhibition in assay [1] is 9.1%. Also, the Activity in the assay with Nucleic Acid [2] is -4.4%.
`O=C(O)c1ccc2nc(-c3ccco3)c(-c3ccco3)nc2c1`: in assay [1], the inhibition worked out at 60.9%. Further, the Activity in the assay with Nucleic Acid [3] came out at 5.8%.
Take `COc1ccccc1-c1nc2ccc(C(=O)O)cc2nc1-c1ccccc1OC`: in assay [1], the inhibition was determined as 2.8%. Moreover, in the assay with Nucleic Acid [2], the Activity is -2.5%.
For `Oc1cccc(-c2nc3ccccc3nc2-c2cccc(O)c2)c1` the same measures were 10.9% and -4.8%.
As to `O=[N+]([O-])c1ccc2nc(-c3ccco3)c(-c3ccco3)nc2c1`, the inhibition in assay [1] came out at 25.5%. Also, the Activity with Nucleic Acid [3] stood at 25.9%.
Consider `COc1ccc(-c2nc3ccc(OC)cc3nc2-c2ccc(OC)cc2)cc1`, for which the inhibition in assay [1] was determined as 1.8%. Besides, the Activity in the assay with Nucleic Acid [3] is 5.7%.
For the molecule `COc1cccc(-c2nc3ccc(OC)cc3nc2-c2cccc(OC)c2)c1`, the inhibition in assay [1] is 7.2%. Moreover, in the assay with Nucleic Acid [2], the Activity is -8.4%.
Consider `O=C(O[C@@H]1Cc2c(O)cc(O)cc2O[C@@H]1c1cc(O)c(O)c(O)c1)c1cc(O)c(O)c(O)c1`, for which the inhibition in assay [1] came out at 89%.
Regarding `COc1cccc(-c2nc3ccc([N+](=O)[O-])cc3nc2-c2cccc(OC)c2)c1`, the inhibition in assay [1] is 1.5%. The Activity with Nucleic Acid [3] stood at 1.9%.
On to `O=C(NCc1ccc(F)cc1)c1ccc2nc(-c3ccco3)c(-c3ccco3)nc2c1`, for which the inhibition in assay [1] worked out at 49%. For the same molecule, the Activity in the assay on Nucleic Acid [3] stood at 6.3%.
In the case of `COc1ccc(-c2nc3ccc(C(=O)O)cc3nc2-c2ccc(OC)cc2)cc1`, in assay [1], the inhibition amounted to 4.5%. In addition, in the assay with Nucleic Acid [2], the Activity is -4.8%.
`O=C(O)c1ccc2nc(-c3ccc(O)cc3)c(-c3ccc(O)cc3)nc2c1`: the inhibition in assay [1] is 13.3%. Moreover, the Activity in the assay on Nucleic Acid [2] is -7.7%.
As for `COc1cccc(CNC(=O)c2ccc3nc(-c4ccco4)c(-c4ccco4)nc3c2)c1`, the inhibition in assay [1] came out at 74%. In addition, the Activity in the assay on Nucleic Acid [3] is 4.5%. In assay [4], this molecule gave an IC50 of 6.2 µM.
For `COc1ccccc1-c1nc2ccccc2nc1-c1ccccc1OC`, in assay [1], the inhibition amounted to 5%. Moreover, the Activity in the assay on Nucleic Acid [2] is -6.7%.

As a reminder, the inhibition is the change of the read-out against control, counted positive when it falls. As a reminder, the IC50 is the point on the concentration scale where inhibition reaches its midpoint. Read a high IC50 as lower potency.
